Source: ChEMBL document CHEMBL4706586, “Structure-activity relationships for a series of (Bis(4-fluorophenyl)methyl)sulfinylethyl-aminopiperidines and -piperidine amines at the dopamine transporter: Bioisosteric replacement of the piperazine improves metabolic stability” (Eur J Med Chem, 2020)

How the values were obtained:
[1] = target: Sodium-dependent dopamine transporter (Rattus norvegicus, UniProt P23977); assay: Displacement of [3H]WIN35428 from DAT in Sprague-Dawley rat striatal membranes incubated for 120 mins by microbeta scintillation counting method; format: cell membranes, Striatum, Membrane
Sodium-dependent dopamine transporter, sequence (P23977 whole entry): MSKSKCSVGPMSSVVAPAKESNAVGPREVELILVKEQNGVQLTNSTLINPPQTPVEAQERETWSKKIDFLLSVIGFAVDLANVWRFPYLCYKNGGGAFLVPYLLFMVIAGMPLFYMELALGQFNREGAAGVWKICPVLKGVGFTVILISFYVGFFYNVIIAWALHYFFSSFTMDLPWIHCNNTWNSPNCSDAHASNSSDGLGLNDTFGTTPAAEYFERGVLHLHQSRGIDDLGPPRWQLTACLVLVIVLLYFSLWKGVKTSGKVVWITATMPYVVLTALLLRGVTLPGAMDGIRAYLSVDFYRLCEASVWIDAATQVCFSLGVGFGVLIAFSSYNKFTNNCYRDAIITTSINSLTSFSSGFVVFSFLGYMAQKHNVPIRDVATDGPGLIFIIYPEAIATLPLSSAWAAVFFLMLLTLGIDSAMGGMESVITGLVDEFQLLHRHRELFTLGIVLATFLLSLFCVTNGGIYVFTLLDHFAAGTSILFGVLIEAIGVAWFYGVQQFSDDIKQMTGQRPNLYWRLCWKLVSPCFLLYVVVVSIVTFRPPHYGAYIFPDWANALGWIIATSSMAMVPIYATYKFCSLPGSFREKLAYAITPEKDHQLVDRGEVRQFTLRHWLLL

[2] = target: Sodium-dependent serotonin transporter (Rattus norvegicus, UniProt P31652); assay: Displacement of [3H]citalopram from SERT in Sprague-Dawley rat midbrain membranes incubated for 60 mins by microbeta scintillation counting method; format: cell membranes, Membrane
Sodium-dependent serotonin transporter, sequence (P31652 whole entry): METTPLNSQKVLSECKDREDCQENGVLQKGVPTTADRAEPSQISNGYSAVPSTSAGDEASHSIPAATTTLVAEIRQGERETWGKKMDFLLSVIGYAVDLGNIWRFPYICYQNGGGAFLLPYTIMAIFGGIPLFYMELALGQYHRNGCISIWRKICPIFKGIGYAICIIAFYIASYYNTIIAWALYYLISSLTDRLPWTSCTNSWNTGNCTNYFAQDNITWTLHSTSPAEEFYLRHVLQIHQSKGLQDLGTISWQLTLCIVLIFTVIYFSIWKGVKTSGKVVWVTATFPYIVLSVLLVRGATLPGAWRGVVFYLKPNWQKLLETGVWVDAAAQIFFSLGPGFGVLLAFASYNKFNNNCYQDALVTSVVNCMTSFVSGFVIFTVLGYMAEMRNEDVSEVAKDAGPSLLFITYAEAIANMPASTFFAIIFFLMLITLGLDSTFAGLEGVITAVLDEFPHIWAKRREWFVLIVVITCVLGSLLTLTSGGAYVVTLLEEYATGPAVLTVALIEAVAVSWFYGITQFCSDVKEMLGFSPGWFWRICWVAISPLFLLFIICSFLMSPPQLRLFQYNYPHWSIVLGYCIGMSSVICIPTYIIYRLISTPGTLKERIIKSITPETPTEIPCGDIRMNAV

[3] = target: Sigma non-opioid intracellular receptor 1 (Cavia porcellus, UniProt Q60492); assay: Displacement of [3H](+)-pentazocine from sigma 1 receptor in guinea pig brain cortex membranes after 120 mins by scintillation counting analysis; format: cell membranes, Membrane
Sigma non-opioid intracellular receptor 1, sequence (Q60492 whole entry): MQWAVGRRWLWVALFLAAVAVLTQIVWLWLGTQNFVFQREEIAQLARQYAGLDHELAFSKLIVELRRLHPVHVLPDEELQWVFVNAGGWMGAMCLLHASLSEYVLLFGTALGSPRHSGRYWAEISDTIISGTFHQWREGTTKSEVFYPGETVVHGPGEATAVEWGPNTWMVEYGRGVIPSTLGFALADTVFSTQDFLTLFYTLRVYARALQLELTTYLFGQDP
In short: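 Male guinea pig cortex membranes in 10 mM Tris-HCl/0.32 M sucrose pH 7.4, 5.0 mg/well original wet weight; [3H](+)-pentazocine 3 nM final; inhibitor serial dilutions in 30% DMSO vehicle, triplicate; 120 min at RT; nonspecific with 10 μM PRE084 or (+)-pentazocine.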

Rattus norvegicus = organism: Rattus norvegicus; assay: Selectivity ratio of Ki for SERT in Sprague-Dawley rat midbrain membranes to Ki for DAT in Sprague-Dawley rat striatum membranes
[4] = Selectivity ratio of Ki for sigma 1 receptor in guinea pig brain cortex membranes to Ki for DAT in Sprague-Dawley rat striatum membranes; format: cell membranes
[5] = Displacement of [3H]-Nisoxetine from NET in Sprague-Dawley rat frontal cortex membrane after 180 mins by microbeta scintillation counting method; format: cell membranes
D(2) dopamine receptor = D(2) dopamine receptor (Homo sapiens, UniProt P14416); assay: Displacement of [3H]-N-methylspiperone from human D2L receptor expressed in HEK293 cell membranes measured after 60 mins by microbeta scintillation counting method; design: species or system Membrane
D(2) dopamine receptor, sequence (P14416 whole entry): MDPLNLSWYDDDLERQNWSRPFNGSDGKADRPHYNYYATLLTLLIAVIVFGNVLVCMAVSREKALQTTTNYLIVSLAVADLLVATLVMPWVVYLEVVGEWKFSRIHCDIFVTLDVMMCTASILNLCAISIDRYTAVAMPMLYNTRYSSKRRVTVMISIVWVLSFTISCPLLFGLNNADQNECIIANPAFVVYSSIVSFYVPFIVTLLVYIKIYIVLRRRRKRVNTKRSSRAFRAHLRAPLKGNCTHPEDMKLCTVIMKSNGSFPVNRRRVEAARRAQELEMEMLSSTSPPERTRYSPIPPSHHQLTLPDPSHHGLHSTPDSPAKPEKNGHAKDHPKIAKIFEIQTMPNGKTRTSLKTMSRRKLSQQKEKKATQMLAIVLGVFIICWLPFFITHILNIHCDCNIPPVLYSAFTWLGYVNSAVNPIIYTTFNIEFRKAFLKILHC
In short: (§1)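 Membranes from HEK293 cells stably expressing human D2LR, D3R or D4.4R; 20 μg/well protein (D2LR, D3R) or 30 μg/well (D4.4R); [3H]-N-methylspiperone 0.4 nM final; half-log dilutions in 30% DMSO, triplicate; 60 min RT; nonspecific 10 μM (+)-butaclamol.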

D(3) dopamine receptor = D(3) dopamine receptor (Homo sapiens, UniProt P35462); assay: Displacement of [3H]-N-methylspiperone from human D3 receptor expressed in HEK293 cell membranes measured after 60 mins by microbeta scintillation counting method; design: species or system Membrane; in short: as §1
D(3) dopamine receptor, sequence (P35462 whole entry): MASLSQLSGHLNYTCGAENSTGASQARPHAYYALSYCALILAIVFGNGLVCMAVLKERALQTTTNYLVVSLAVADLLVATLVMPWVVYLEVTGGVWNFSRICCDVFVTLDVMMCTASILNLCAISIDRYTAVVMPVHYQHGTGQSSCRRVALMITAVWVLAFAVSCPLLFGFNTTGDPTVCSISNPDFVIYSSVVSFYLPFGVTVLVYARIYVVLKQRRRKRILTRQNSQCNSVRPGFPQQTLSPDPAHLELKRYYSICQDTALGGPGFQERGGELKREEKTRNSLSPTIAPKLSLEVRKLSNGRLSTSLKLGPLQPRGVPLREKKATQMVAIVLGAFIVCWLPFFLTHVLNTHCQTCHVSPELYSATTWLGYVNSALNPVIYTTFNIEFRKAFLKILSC

D(4) dopamine receptor = target: T1, D(4) dopamine receptor (Homo sapiens, UniProt P21917); assay: Displacement of [3H]-N-methylspiperone from human D4.4 receptor expressed in HEK293 cell membranes measured after 60 mins by microbeta scintillation counting method; design: species or system Membrane; in short: as §1
T1 sequence (P21917 whole entry): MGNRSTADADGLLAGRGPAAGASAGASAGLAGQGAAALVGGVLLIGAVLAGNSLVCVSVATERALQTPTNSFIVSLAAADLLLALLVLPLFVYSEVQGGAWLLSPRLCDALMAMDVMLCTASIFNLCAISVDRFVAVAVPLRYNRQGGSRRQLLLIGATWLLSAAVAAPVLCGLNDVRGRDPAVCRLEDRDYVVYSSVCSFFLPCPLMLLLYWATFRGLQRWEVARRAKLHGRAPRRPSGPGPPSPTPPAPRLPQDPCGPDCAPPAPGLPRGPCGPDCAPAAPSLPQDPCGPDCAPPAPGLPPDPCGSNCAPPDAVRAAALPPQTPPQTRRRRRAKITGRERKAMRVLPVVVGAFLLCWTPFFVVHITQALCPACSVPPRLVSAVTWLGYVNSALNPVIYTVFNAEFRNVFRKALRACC

[6] = Metabolic stability in rat liver microsomes assessed as compound remaining at 10 uM incubated for 60 mins in presence of NADPH regenerating system by LC-MS/MS analysis; format: ADME, Microsome; conditions: 1 h
[7] = Metabolic stability in rat liver microsomes assessed as compound remaining at 10 uM in presence of NADPH regenerating system by LC-MS/MS analysis; format: ADME, Microsome
[8] = Toxicity in Swiss Webster mouse assessed as stimulation of ambulatory activity by measuring total distance travelled at 1 to 30 mg/kg, ip measured every 5 mins for 2 hrs; format: organism-based; conditions: in vivo, dose 1-30 mg/kg

Structure (SMILES)	Ki [1] [nM]	Ki [2] [µM]	Ki [3] [nM]	Ratio Ki (Rattus norvegicus)	Ratio Ki [4]	Ki [5] [nM]	Ki (D(2) dopamine receptor) [µM]	Ki (D(3) dopamine receptor) [nM]	Ki (D(4) dopamine receptor) [µM]	Stabilty [6] [%]	Stabilty [7] [%]	Activity [8] [cm]
O=C(c1ccccc1F)N1CCC(NCC[S+]([O-])C(c2ccc(F)cc2)c2ccc(F)cc2)CC1 (configuration not stated)	604	14.2	1310	23.5	2.16	–	–	–	–	–	–	–
CC(O)CN1CCN(CC[S+]([O-])C(c2ccc(F)cc2)c2ccc(F)cc2)CC1 (configuration not stated)	–	97.8	454	–	–	> 100000	–	–	–	–	–	–
OC(Cc1ccccc1)CN1CCC(NCCSC(c2ccc(F)cc2)c2ccc(F)cc2)CC1 (configuration not stated)	31.4	–	309	–	–	585	4.02	691	2.2	74	100	–
CN(CCSC(c1ccc(F)cc1)c1ccc(F)cc1)C1CCN(C(=O)c2ccccc2F)CC1	222	0.992	5.87	4.47	0.03	–	–	–	–	–	–	–
CC(O)CN1CCN(CCSC(c2ccc(F)cc2)c2ccc(F)cc2)CC1 (configuration not stated)	37.8	6.8	2.24	–	–	–	–	–	–	–	–	–
Fc1ccc(CNC2CCN(CCSC(c3ccc(F)cc3)c3ccc(F)cc3)CC2)cc1	–	–	41.4	4.79	0.74	–	–	–	–	–	–	–
Fc1ccc(C(SCCNC2CCN(Cc3cc4ccccc4o3)CC2)c2ccc(F)cc2)cc1	120	0.695	205	5.79	1.71	–	–	–	–	–	–	–
CN(CCSC(c1ccc(F)cc1)c1ccc(F)cc1)C1CCN(C(=O)c2ccc(F)cc2)CC1	190	2.44	7.11	12.8	0.04	–	–	–	–	–	–	–
CC(C)N(CCSC(c1ccc(F)cc1)c1ccc(F)cc1)C1CCN(C(=O)c2ccccc2F)CC1	1530	16.3	126	10.7	0.08	–	–	–	–	–	–	–
Fc1ccc(C(SCCNC2CCN(CCc3ccccc3)CC2)c2ccc(F)cc2)cc1	–	–	57.7	4.57	1.83	–	–	–	–	–	–	–
Fc1ccc(C(SCCN2CCC(NCc3ccccc3)CC2)c2ccc(F)cc2)cc1	–	–	60.9	3.06	0.56	–	–	–	–	–	–	–
Fc1ccc(CN2CCC(NCCSC(c3ccc(F)cc3)c3ccc(F)cc3)CC2)cc1	–	–	13.3	10.9	0.52	–	2.92	911	0.98	70	100	–
Fc1ccc(C(SCCN2CCC(NCc3ccc(C(F)(F)F)cc3)CC2)c2ccc(F)cc2)cc1	–	–	162	–	–	–	–	–	–	–	–	–
O=C(c1ccccc1F)N1CCC(NCCSC(c2ccc(F)cc2)c2ccc(F)cc2)CC1	46.1	0.351	3.57	7.61	0.08	–	–	–	–	–	–	–
CC(C)(C)C(=O)N1CCC(NCCSC(c2ccc(F)cc2)c2ccc(F)cc2)CC1	–	–	163	–	–	–	6.07	3420	11.9	–	–	–
NC(=O)C[S+]([O-])C(c1ccccc1)c1ccccc1 (racemic) [MODAFINIL]	–	–	–	–	–	–	> 100	39000	> 100	–	–	–
OC(CNC1CCN(CCSC(c2ccc(F)cc2)c2ccc(F)cc2)CC1)Cc1ccccc1 (configuration not stated)	–	–	88	1.4	1.84	–	2.27	701	2.67	69	100	–
O=C(c1cc2ccccc2o1)N1CCC(NCCSC(c2ccc(F)cc2)c2ccc(F)cc2)CC1	–	–	304	–	–	–	–	–	–	–	–	–
Fc1ccc(C(SCCNC2CCN(Cc3ccccc3)CC2)c2ccc(F)cc2)cc1	–	–	3.81	12.4	0.12	–	–	–	–	–	–	–
[O-][S+](CCNC1CCN(CC(O)Cc2ccccc2)CC1)C(c1ccc(F)cc1)c1ccc(F)cc1 (configuration not stated)	–	–	351	6.53	3.82	–	6.61	5500	–	22	100	–
Fc1ccc(C(SCCNC2CCN(Cc3ccc(Cl)cc3)CC2)c2ccc(F)cc2)cc1	–	–	45.5	9.04	1.15	–	–	–	–	–	–	–

Structure (SMILES)	Ki [1] [nM]	Ki [2] [µM]	Ki [3] [nM]	Ratio Ki (Rattus norvegicus)	Ratio Ki [4]	Ki [5] [nM]	Ki (D(2) dopamine receptor) [µM]	Ki (D(3) dopamine receptor) [nM]	Ki (D(4) dopamine receptor) [µM]	Stabilty [6] [%]	Stabilty [7] [%]	Activity [8] [cm]
Fc1ccc(C(SCCNC2CCN(Cc3cc4ccccc4[nH]3)CC2)c2ccc(F)cc2)cc1	–	–	205	–	–	–	–	–	–	–	–	–
O=C(c1ccc(F)cc1)N1CCC(NCCSC(c2ccc(F)cc2)c2ccc(F)cc2)CC1	7.04	–	32.1	69.5	4.59	258	8.83	5230	9.02	24	100	–
[O-][S+](CCN1CCN(CC(O)Cc2ccccc2)CC1)C(c1ccc(F)cc1)c1ccc(F)cc1 (configuration not stated)	2.6	12.7	41.6	–	–	–	–	–	–	–	–	–
Fc1ccc(C(SCCNC2CCN(Cc3ccc(C(F)(F)F)cc3)CC2)c2ccc(F)cc2)cc1	–	–	186	–	–	–	–	–	–	–	–	–
NC(=O)C[S@+]([O-])C(c1ccc(F)cc1)c1ccc(F)cc1	2970	15	> 100000	5.05	> 34	–	–	–	–	–	–	–
O=C(c1ccc(F)cc1F)N1CCC(NCC[S+]([O-])C(c2ccc(F)cc2)c2ccc(F)cc2)CC1 (configuration not stated)	564	4.61	171	8.17	0.3	–	–	–	–	–	–	–
CC(C)(C)C(=O)N1CCC(NCC[S+]([O-])C(c2ccc(F)cc2)c2ccc(F)cc2)CC1 (configuration not stated)	–	–	11200	3.14	1.1	–	–	–	–	–	–	–
Fc1ccc(C(SCCN2CCC(NCc3ccc(Cl)cc3)CC2)c2ccc(F)cc2)cc1	–	–	62.4	4.59	0.72	–	–	–	–	–	–	–
NC(=O)C[S@@+]([O-])C(c1ccc(F)cc1)c1ccc(F)cc1	4830	38.9	> 100000	8.05	> 21	–	–	–	–	–	–	–
O=C(c1ccccc1)N1CCC(NCCSC(c2ccc(F)cc2)c2ccc(F)cc2)CC1	4.51	0.283	2.03	62.8	0.45	920	2.9	2510	4.11	7	100	–
CC(O)CN1[C@H](C)CN(CCSC(c2ccc(F)cc2)c2ccc(F)cc2)C[C@@H]1C (some centres not stated)	–	–	–	641	0.243	–	11.9	1470	–	–	–	–
Fc1ccc(C(SCCNC2CCN(CC3CC3)CC2)c2ccc(F)cc2)cc1	–	–	269	3.93	0.66	–	–	–	–	–	–	–
O=C(c1ccc(F)cc1)N1CCC(NCC[S+]([O-])C(c2ccc(F)cc2)c2ccc(F)cc2)CC1 (configuration not stated)	–	–	1440	60.1	18.7	23000	156	28200	> 100	79	100	< 3000
O=C(c1ccccc1)N1CCC(NCC[S+]([O-])C(c2ccc(F)cc2)c2ccc(F)cc2)CC1 (configuration not stated)	–	–	585	–	–	–	–	–	–	–	–	–
CC(C)(C)CN1CCC(NCCSC(c2ccc(F)cc2)c2ccc(F)cc2)CC1	–	–	315	3.39	1.13	–	–	–	–	–	–	–
CN(CC[S+]([O-])C(c1ccc(F)cc1)c1ccc(F)cc1)C1CCN(C(=O)c2ccccc2F)CC1 (configuration not stated)	7380	251	516	34	0.07	–	–	–	–	–	–	–
O=C(c1cc2ccccc2[nH]1)N1CCC(NCCSC(c2ccc(F)cc2)c2ccc(F)cc2)CC1	177	–	1130	–	–	–	–	–	–	–	–	–
CC(C)(C)CN1CCC(NCC[S+]([O-])C(c2ccc(F)cc2)c2ccc(F)cc2)CC1 (configuration not stated)	–	–	542	16.2	1.26	–	–	–	–	–	–	–
NC(=O)C[S+]([O-])C(c1ccc(F)cc1)c1ccc(F)cc1 (racemic)	4090	48.7	> 100000	11.9	> 24	–	–	–	–	–	–	–
O=C(C1CC1)N1CCC(NCCSC(c2ccc(F)cc2)c2ccc(F)cc2)CC1	–	–	46.4	5.67	0.26	–	–	–	–	–	–	–
